Assay [1] in a line: Cytotoxicity against human HL7702 cells after 48 hrs by MTT assay. It counts as cell-based. The settings on record: L02, 48 h. The method, boiled down: (§1)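 Cell lines: HepG2, A549 and MCF-7 from ATCC; SMMC-7721 hepatocellular carcinoma and QSG-7701 and HL-7702 normal human hepatocyte lines from the Type Culture Collection of the Chinese Academy of Sciences, Shanghai. Each line was exposed to compound and growth inhibition was scored; IC50 values reported as mean ± deviation.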
(In general: Formazan colour is commonly taken as a measure of viable cells.)

Assay [2] concerns HepG2. The assay is described as follows: Induction of apoptosis in human HepG2 cells assessed as cytochrome c release from mitochondria at 4 uM after 12 hrs by immunofluorescence analysis relative to control. In kind it is functional, cell-based. In short, it runs like this: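 HepG2 cells were treated at 4 µM for 12 h, then assessed for cytochrome c release from mitochondria.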

Assay [3] has as its system MCF7. The assay is described as follows: Cytotoxicity against human MCF7 cells after 48 hrs by MTT assay. It counts as functional, cell-based. The settings on record: MCF7, 48 h. The method, boiled down: as §1
Assay [4] relates to SMMC-7721. The assay is described as follows: Cytotoxicity against human SMMC7721 cells after 48 hrs by MTT assay. The settings on record: SMMC-7721, 48 h. It counts as functional, cell-based. In short, it runs like this:
as §1

Assay [5] in a line: Cytotoxicity against human QSG7701 cells after 48 hrs by MTT assay. In kind it is cell-based. The settings on record: QSG7701, 48 h. In short, it runs like this:
as §1

The test system of assay [6] is HepG2. The assay is described as follows: Induction of apoptosis in human HepG2 cells assessed as PARP cleavage after 8 hrs by Western blotting. It counts as functional, cell-based. The method, boiled down:
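HepG2 cells were treated either at 5, 10 and 20 µM for 8 h, or at 4 µM for 0, 3, 6 or 12 h. PARP cleavage was then assessed.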
(In general: A western blot detects proteins with antibodies after separation by electrophoresis.)

For assay [7], the system named is A549. The assay is described as follows: Cytotoxicity against human A549 cells after 48 hrs by MTT assay. It counts as functional, cell-based. The settings on record: A549, 48 h. The method, boiled down: as §1
The test system of assay [8] is HepG2. The assay is described as follows: Cytotoxicity against human HepG2 cells after 48 hrs by MTT assay. It counts as functional, cell-based. The settings on record: HepG2, 48 h. In short, it runs like this: as §1
The subject of assay [9] is HepG2. The assay is described as follows: Induction of apoptosis in human HepG2 cells assessed as caspase 3 activity at 4 uM at 12 hrs by Ac-DEVD-pNA-based colorimetric assay relative to control. It counts as functional. The method, boiled down: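 HepG2 cells were treated at 4 µM for 0, 3, 6 and 12 h. Caspase-3 activity was measured colorimetrically as conversion of Ac-DEVD-pNA to p-nitroaniline, using a Biovision kit per the manufacturer's protocol. Activity was expressed as fold over control.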

Assay [10] relates to A549. The assay is described as follows: Cytotoxicity against human A549 cells at 100 uM after 48 hrs by MTT assay. In kind it is functional, cell-based.
Assay [11] relates to SMMC-7721. The assay is described as follows: Cytotoxicity against human SMMC7721 cells at 100 uM after 48 hrs by MTT assay. It counts as functional, cell-based.
For assay [12], the system named is MCF7. The assay is described as follows: Cytotoxicity against human MCF7 cells at 100 uM after 48 hrs by MTT assay. In kind it is functional, cell-based.
The subject of assay [13] is HepG2. The assay is described as follows: Cytotoxicity against human HepG2 cells at 100 uM after 48 hrs by MTT assay. In kind it is functional, cell-based.

Activity calls are given as the source filed them. The rule behind the calls is not given here.

For `C[C@@H]1[C@@H]2CC(=O)O[C@@H]2C[C@]1(C)O`, the half-maximal inhibitory concentration (IC50) (commonly the concentration at which inhibition is half-maximal) in assay [1] came to 20.7 µM; in the assay on MCF7 [3] it was 7.56 µM; with SMMC-7721 [4], 6.56 µM; in [5], 16.3 µM; in the assay with A549 [7], 5.88 µM; in the assay with HepG2 [8], 5.36 µM. Further, the result with HepG2 [2] was Active. Moreover, in the assay on HepG2 [6], the Activity result is “Dose-dependent effect”. For the same compound, the “fold change (FC)” value in the assay on HepG2 [9] was 6.
`C[C@@H]1[C@@H]2C(=O)O[C@@H]2C[C@]1(C)O`: the result with A549 [10], in the assay on SMMC-7721 [11], with MCF7 [12] and in the assay on HepG2 [13] was inactive.

(Values after ChEMBL document CHEMBL3259761, “Myrotheciumones: bicyclic cytotoxic lactones isolated from an endophytic fungus of Ajuga decumbens” (Bioorg Med Chem Lett, 2014).)
